PRMT1 inh = PRMT1 (human) inhibition, primary screen | Q99873 | recombinant PRMT1, activity-based probe fluorescence polarization | inhibition, % at 2.79 µM | 1.3% of 370,000 active | AID 652257;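 active = inhibition above about 21% made by adding two undisclosed values, limit read from the data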
Target sequence (Q99873 whole entry, looked up): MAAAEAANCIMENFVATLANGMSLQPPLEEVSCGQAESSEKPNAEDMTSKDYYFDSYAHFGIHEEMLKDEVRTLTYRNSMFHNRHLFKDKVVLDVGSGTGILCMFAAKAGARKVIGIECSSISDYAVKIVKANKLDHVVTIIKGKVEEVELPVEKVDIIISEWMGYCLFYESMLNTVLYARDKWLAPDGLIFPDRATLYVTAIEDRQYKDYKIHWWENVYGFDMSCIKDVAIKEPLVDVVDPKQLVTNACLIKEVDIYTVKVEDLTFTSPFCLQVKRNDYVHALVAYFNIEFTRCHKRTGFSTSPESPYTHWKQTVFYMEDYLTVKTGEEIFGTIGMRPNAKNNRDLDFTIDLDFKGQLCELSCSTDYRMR
JMJD2C inh = inhibitors of human GASC-1 (JMJD2C) demethylase; GST-JMJD2C(1-420) H3K9me3 demethylation, DELFIA europium; inhibition, % at 2.35 µM; 0.069% of 330,000 active; AID 2099; Q9H3R0;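 active = more than half of a compound's replicate wells show inhibition beyond 50%, single wells judged on their own value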;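 note: signal counts dimethyl H3K9 product captured on neutravidin plate; 0% = median of DMSO wells and 100% = 0.3 times that DMSO median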
ABHD4 inh = inhibits mouse alpha/beta hydrolase domain 4 | inhibition, % at 8.92 µM | 0.54% of 370,000 active | purified mABHD4, FP-Rh probe fluorescence polarization;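 active = inhibition exceeding the mean over every tested compound plus 3 SD, cut at about 30% in these data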;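 note: 0% = plate median of compound wells and 100% = S159A mutant with DMSO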
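Test system: mABHD4 protein | Buffer or medium: HEPES pH 7.0 buffer, 150 mM NaCl, 0.01% Pluronic F-127 | Probe or stimulus: FP-Rh fluorescent activity-based probe, added after compound pre-incubation | Timing: Pre-incubation 45 min, probe exposure 60 min, at 25 °C | Technique: Fluorescence polarization, excitation 525 nm, emission 598 nm, BODIPY TMR filters | Repeats: Single well per compound (singlicate)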
HTRA1 inhibitor = HTRA1 (human) protease inhibition. 0.5% of 340,000 active. AID 504803. Q92743. recombinant HTRA1, FP-rhodamine activity-based probe, fluorescence polarization. inhibition, % at 5.96 µM; in the data active = inhibition above about 36%;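 note: 0% = enzyme with DMSO and 100% = wells lacking enzyme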
SIAE primary = human SIAE inhibition, primary screen; 0.69% of 370,000 active; inhibition, % at 9.66 µM; Q9HAT2; SIAE FP-Rh probe binding, fluorescence polarization;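 active = inhibition above a cutoff: mean of compounds within the control limits plus 3 SD of those, cut at about 17% in these data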;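 note: 0% = plate median of compound wells and 100% = probe without SIAE protein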
PRMT1 inh conf = PRMT1 (human) inhibition, FP confirmation. shares compounds with PRMT1 inh. AID 687036. 42% of 3,300 active. recombinant His-PRMT1, activity-based probe fluorescence polarization. inhibition, % at 2.79 µM;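 active = mean inhibition across replicates above the hit cutoff derived for the earlier primary screen, cut at about 22% in these data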
The depositor's hits bear a star; . = no result given. Compounds with a hit are over-represented: about 2.4% of the library has one in this group of screens.

SMILES | PRMT1 inh | JMJD2C inh | ABHD4 inh | HTRA1 inhibitor | SIAE primary | PRMT1 inh conf
COc1ccc2ccccc2c1/C=N/N1C(=O)CSC1=S | 11 | 25 | 6 | -16 | -1 | .
COc1ccc(CCN2C(=O)COc3ccccc3C2C(=O)NCc2ccccc2)cc1OC (stereo unspecified) | 2 | . | 4 | . | 1 | .
COc1ccccc1C(=O)N1CCN(c2ccc(N3CCOCC3)nn2)CC1 | 38* | 1 | 6 | 7 | -3 | -5
CNC(=O)COC(=O)C1CCN(S(=O)(=O)c2ccc3c(c2)OCCO3)CC1 | 0 | -4 | 1 | -5 | 0 | .
Cc1ccc(C(=O)NNC(=O)c2ccc(S(=O)(=O)N3CCCCC3)cc2)cc1 | 4 | 4 | -15 | -2 | -1 | .
CC(=O)Nc1ccc(NC(=S)Nc2ccccc2)cc1 | 1 | -9 | 9 | 2 | 2 | .
C[C@@H]1CN([C@H](C)CO)C(=O)c2cc(Br)cnc2O[C@@H]1CN(C)C(=O)c1ccccc1 | -1 | . | -5 | 4 | 8 | .
Cc1ccc(NC(=O)CSc2nc(N)cc(=O)[nH]2)cc1S(=O)(=O)N1CCCCC1 | 44* | 8 | -14 | 2 | -3 | 0
O=C1Nc2cccnc2Sc2ccccc21 | 0 | -4 | 5 | 5 | 9 | .
COc1ccc(NC2=CC(c3ccc(OC)c(OC)c3)N(c3ccc(OC)cc3)C2=O)cc1 (stereo unspecified) | 8 | 0 | -4 | -2 | 8 | .
Nc1cccc2nsnc12 | 7 | 3 | 2 | 5 | 7 | .
N#CCC[C@H]1CC[C@]2(CCCN(C(=O)C3CCCCC3)C2)O1 | -4 | . | 2 | . | -1 | .
COc1ccc([N+](=O)[O-])cc1NC(=O)CSc1nc(C)cc(C)n1 | 54* | -1 | -10 | -5 | 8 | 45*
Clc1ccc(-c2nc3nc4ccccc4nc3n2Cc2ccco2)cc1 | 27* | -3 | -9 | -12 | -12 | 13
CC(=O)CSc1nc2c(c(=O)[nH]c(=O)n2C)n1Cc1cccc(Br)c1 | 36* | 17 | -15 | 2 | 4 | 13
Cc1ccccc1CS(=O)(=O)Cc1ccc(C(=O)Nc2cccc(C)c2C)o1 | -6 | . | -1 | . | -5 | .
Cc1ccc(SCCN2CCC(C(C)(C)C)CCC2=O)cc1 (stereo unspecified) | 2 | 3 | 8 | -20 | -2 | .
Cc1ccc(-c2nnc(SCC(=O)NN=Cc3c[nH]c4ccccc34)n2-c2ccccc2)cc1 | 0 | . | -3 | . | 3 | .
CCOc1ccc(NC(=O)C2CCCN(S(=O)(=O)c3ccc4c(c3)C(C)(C)C(=O)N4C)C2)cc1 (stereo unspecified) | 7 | . | 2 | . | -1 | .
Cc1ccc(-c2nc3s/c(=C\c4ccco4)c(=O)n3n2)cc1 | 28* | 2 | -2 | 13 | -6 | 1
O=C(Nc1ccc(F)cc1)OC[C@@H]1CSCCS(=O)(=O)N1 | 5 | . | -9 | . | 1 | .
CC(=O)Nc1ccc(C(=O)/C=C/c2ccco2)cc1 | 36* | 4 | -5 | 11 | 4 | 27*
CCOC(=O)c1c(-c2ccc(C)o2)csc1NC(=O)CSc1ncn[nH]1 | 33* | 3 | -9 | -12 | -6 | 14
CC(=O)Nc1sc2c(c1-c1nc3ccccc3s1)CCOC2 | 12 | . | -5 | . | -5 | .
O=C1C=C(O)c2cccc3cccc1c23 | 48* | 3 | 15 | 14 | 6 | 9
SMILES | PRMT1 inh | JMJD2C inh | ABHD4 inh | HTRA1 inhibitor | SIAE primary | PRMT1 inh conf
CCOC1=C2[C@@H](CN(S(=O)(=O)c3ccc(C)cc3)[C@H]2c2ccccc2Cl)[C@H]2C(=O)N(C)C(=O)[C@H]2C1 | -8 | . | -2 | . | -6 | .
COc1ccc2c(Cl)c(C(=O)N/N=C3\CCCC(=O)C3)sc2c1 | 38* | 13 | -5 | -21 | 9 | -6
N#C/C(=C\c1ccccc1)C(=O)NNS(=O)(=O)c1cccc([N+](=O)[O-])c1 | 43* | 2 | 7 | -3 | -5 | 4
COc1ccc(Nc2cc(C)c3c(O)cccc3n2)cc1 | -2 | 0 | 19 | 7 | 10 | .
C=CCn1c(SCC(C)=O)nc2scc(-c3ccc(C)o3)c2c1=O | 25* | -26 | 1 | -6 | -4 | 10
Cc1ccc(Nc2c([N+](=O)[O-])ccc3nonc23)c(C)c1 | -4 | -11 | -1 | -7 | 12 | .
COc1cc(C(=O)CCN2CCC(c3ccccc3)C2)cc(OC)c1OC (stereo unspecified) | 32* | -3 | -5 | -4 | 0 | 16
O=C(Nc1nc2c(Cl)ccc(Cl)c2s1)C1CC1 | 1 | 6 | 1 | -11 | -4 | .
N#Cc1ccsc1NC(=O)CSc1nncs1 | 26* | -1 | 15 | 10 | 7 | 24*
C[C@@H]1C[C@@H]2O[C@H]2CCCCC(=O)Cc2cc(O)cc(O)c2C(=O)O1 | -1 | . | 0 | . | 5 | .
CC(=NNC(=S)N1CC2CCC(CC2)C1)c1ccncn1 | 27* | . | 7 | 21 | 3 | 2
CC(C)[N+]1=C2C=CC=CC=C2SC12C([N+](=O)[O-])=CC(=[N+]([O-])[O-])C=C2[N+](=O)[O-] (stereo unspecified) | 37* | 16 | 6 | 14 | 0 | 14
COc1ccc(CNC2CCC23CCC(c2ccccc2)CC3)cc1OC (stereo unspecified) | 1 | . | 9 | . | 8 | .
CCOc1ccc(CCNC(=O)c2cc(-c3ccccc3)c(N3CCOCC3)s2)cc1OC | 4 | . | 1 | . | -2 | .
CCOC(=S)SCc1cn2ccc(C)cc2n1 | 42* | -1 | -2 | 7 | 11 | 26*
O=c1c2ccc(F)cc2nc2sc(Nc3ccc4c(c3)CCC4)nn12 | 2 | . | 4 | . | 2 | .
COC(=O)c1cccc(Cn2c(Cl)c(/C=N/Nc3ccccc3C)sc2=O)c1 | 79* | 8 | 4 | -3 | 4 | 1
CCn1c(C)c(C(C)=O)c(N2CCN(c3ccccc3)CC2)nc1=S | 37* | -25 | 19 | 14 | -1 | 2
O=C(Nc1ncccc1O)c1ccc2c(c1)OCCO2 | 3 | -2 | 8 | 5 | 6 | .
Cc1ccc(C(=O)CSc2ccccn2)cc1 | 61* | -4 | -6 | -1 | 6 | 40*
CCOC(=O)Cc1c(-c2cccc(Cl)c2)nc2c3ccccc3ccn12 | 4 | . | -9 | . | -7 | .
CCCC1CCC2(CCCN2CCOC(=S)Nc2cccc(Cl)c2)CC1 (stereo unspecified) | 32* | . | 5 | . | 10 | 30*
